Here are results for four molecules from ChEMBL document CHEMBL1158454, “Discovery of a potent and orally active hedgehog pathway antagonist (IPI-926)” (J Med Chem, 2009).

Active and inactive are the calls of the source.

Data set [1] is described as follows: Elimination half life in Sprague-Dawley rat at 1 mg/kg, iv. Particulars: in vivo, read-out: beta t1/2 (converted). It counts as ADME, organism-based. Also on record: dose 1 mg/kg, route intravenous. In short, it runs like this:
(§1)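 Plasma sampled at 0.083-24 h (T_last 24 h), protein-precipitated with acetonitrile containing jervine internal standard, and quantified by LC/MS/MS. Parameters taken from the concentration-time profile.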

A short description of data set [2]: Toxicity in po dosed Ptc+/- Hic+/- mouse B837Tx cells allografted NOD/SCID mouse assessed as maximum tolerated dose after 5 days. Particulars: in vivo. It counts as organism-based. The method in brief: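 Tumor-bearing immunocompromised mice received repeat oral dosing for 5 days. MTD was defined as the dose tolerated by all animals (N = 3).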
Data set [3] in a line: Elimination half life in CD1 mouse at 1 mg/kg, iv. The following applies: in vivo, read-out: beta t1/2 (converted). Also on record: dose 1 mg/kg, route intravenous. It counts as ADME, organism-based. The method in brief:
as §1

The nature of data set [4]: Plasma clearance in CD1 mouse at 1 mg/kg, iv. In kind it is ADME, organism-based. Also on record: dose 1 mg/kg, route intravenous. In short, it runs like this:
as §1

Data set [5] is described as follows: Oral bioavailability in Sprague-Dawley rat at 5 mg/kg. It counts as ADME, organism-based. The following applies: in vivo.
The nature of data set [6]: in vitro. Particulars: human.
A short description of data set [7]: Plasma clearance in cynomolgus monkey at 1 mg/kg, iv. It counts as ADME, organism-based, Macaca fascicularis. More on the design: dose 1 mg/kg, route intravenous. The method in brief: as §1
Data set [8] in a line: Antitumor activity against Ptc+/- Hic+/- mouse B837Tx cells allografted in NOD/SCID mouse assessed as median time to unmeasurable tumor volume at 80 mg/kg, po administered daily for 21 days. It counts as functional. The method in brief:
(§2)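 NOD/SCID mice given 1 × 10^6 B837Tx cells in the right hind flank. Once tumors reached about 100-200 mm³, N=10/group were gavaged daily for 21 days. Vehicle: 30% (w/w) HPBCD in 0.1 M citrate phosphate buffer, pH 3, dosing solutions 5-10 mg/mL. Tumors measured in two perpendicular dimensions by caliper 3 times weekly. Regrowth monitored over a 21-day post-treatment phase.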

Data set [9] can be described thus: Volume of distribution in cynomolgus monkey at 1 mg/kg, iv. It counts as ADME, organism-based, Macaca fascicularis. Also on record: dose 1 mg/kg, route intravenous. Particulars: in vivo. The method in brief:
as §1

The nature of data set [10]: Volume of distribution in Sprague-Dawley rat at 1 mg/kg, iv. It counts as ADME, organism-based. More on the design: dose 1 mg/kg, route intravenous. Particulars: in vivo. The method in brief: as §1
A short description of data set [11]: Inhibition of HedgeHog pathway in mouse C3H10T1/2 cells assessed as inhibition of 20-(S)-hydroxysterol/22-(S)-hydroxysterol-induced osteoblastic differentiation after 72 hrs by alkaline phosphatase assay. Particulars: C3H 10T1/2, 72 h.
The nature of data set [12]: Oral bioavailability in Beagle dog at 4 mg/kg. It counts as ADME, organism-based, Canis lupus familiaris. Particulars: in vivo.
The nature of data set [13]: Oral bioavailability in CD1 mouse at 5 mg/kg. It counts as ADME, organism-based. The following applies: in vivo.
Data set [14] in a line: Plasma clearance in Sprague-Dawley rat at 1 mg/kg, iv. It counts as ADME, organism-based. More on the design: dose 1 mg/kg, route intravenous. The method in brief: as §1
Data set [15] in a line: Elimination half life in cynomolgus monkey at 1 mg/kg, iv. It counts as ADME, organism-based, Macaca fascicularis. Also on record: dose 1 mg/kg, route intravenous. Particulars: in vivo, read-out: beta t1/2 (converted). The method in brief: as §1
A short description of data set [16]: Oral bioavailability in cynomolgus monkey at 4 mg/kg. The following applies: in vivo. In kind it is ADME, organism-based, Macaca fascicularis.
Data set [17] is described as follows: Volume of distribution in Beagle dog at 1 mg/kg, iv. In kind it is ADME, organism-based, Canis lupus familiaris. More on the design: dose 1 mg/kg, route intravenous. Particulars: in vivo. The method in brief:
as §1

Data set [18] is described as follows: Volume of distribution in CD1 mouse at 1 mg/kg, iv. It counts as ADME, organism-based. Also on record: dose 1 mg/kg, route intravenous. The following applies: in vivo. In short, it runs like this: as §1
A short description of data set [19]: Elimination half life in Beagle dog at 1 mg/kg, iv. It counts as ADME, organism-based, Canis lupus familiaris. More on the design: dose 1 mg/kg, route intravenous. Particulars: in vivo, read-out: beta t1/2 (converted). In short, it runs like this:
as §1

Data set [20] in a line: Antitumor activity against Ptc+/- Hic+/- mouse B837Tx cells allografted in NOD/SCID mouse assessed as tumor-free interval on 21 days post treatment at 80 mg/kg, po administered daily for 21 days. In kind it is functional. In short, it runs like this:
as §2

The nature of data set [21]: Plasma clearance in Beagle dog at 1 mg/kg, iv. It counts as ADME, organism-based, Canis lupus familiaris. More on the design: dose 1 mg/kg, route intravenous. The method in brief:
as §1

In data set [22] the test system is Mus musculus. Kind of data set: (§3) Antitumor activity against Ptc+/- Hic+/- mouse B837Tx cells allografted in NOD/SCID mouse assessed as tumor-free interval on 21 days post treatment at 40 mg/kg, po administered daily for 21 days. It counts as functional. In short, it runs like this: as §2
Data set [23] concerns Mus musculus. Kind of data set: Antitumor activity against Ptc+/- Hic+/- mouse B837Tx cells allografted in NOD/SCID mouse assessed as effect on recurrence rate on post treatment at 40 mg/kg, po administered daily for 21 days. It counts as functional, organism-based. Also on record: dose 40 mg/kg. In short, it runs like this: as §2
The subject of data set [24] is Mus musculus. Kind of data set: (§4) Antitumor activity against Ptc+/- Hic+/- mouse B837Tx cells allografted in NOD/SCID mouse assessed as median time to unmeasurable tumor volume at 40 mg/kg, po administered daily for 21 days. It counts as functional. In short, it runs like this:
as §2

A short description of data set [25]: as §3. It counts as functional. In short, it runs like this: as §2
In data set [26] the target is Protein smoothened (Homo sapiens, UniProt Q99835). Put plainly: Inhibition of human recombinant SMO expressed in mouse C3H10T1/2 cells assessed as inhibition of association of BODIPY-cyclopamine. In kind it is cell-based, C3H 10T1/2.
Data set [27] can be described thus: as §4. It counts as functional. The method in brief: as §2
The nature of data set [28]: Antitumor activity against Ptc+/- Hic+/- mouse B837Tx cells allografted in NOD/SCID mouse assessed as tumor-free interval on 21 days post treatment at 30 mg/kg, po administered daily for 21 days. In kind it is functional. In short, it runs like this:
as §2

Data set [29] in a line: Antitumor activity against Ptc+/- Hic+/- mouse B837Tx cells allografted in NOD/SCID mouse assessed as median time to unmeasurable tumor volume at 30 mg/kg, po administered daily for 21 days. In kind it is functional. In short, it runs like this: as §2

Protein smoothened, sequence (Q99835 whole entry): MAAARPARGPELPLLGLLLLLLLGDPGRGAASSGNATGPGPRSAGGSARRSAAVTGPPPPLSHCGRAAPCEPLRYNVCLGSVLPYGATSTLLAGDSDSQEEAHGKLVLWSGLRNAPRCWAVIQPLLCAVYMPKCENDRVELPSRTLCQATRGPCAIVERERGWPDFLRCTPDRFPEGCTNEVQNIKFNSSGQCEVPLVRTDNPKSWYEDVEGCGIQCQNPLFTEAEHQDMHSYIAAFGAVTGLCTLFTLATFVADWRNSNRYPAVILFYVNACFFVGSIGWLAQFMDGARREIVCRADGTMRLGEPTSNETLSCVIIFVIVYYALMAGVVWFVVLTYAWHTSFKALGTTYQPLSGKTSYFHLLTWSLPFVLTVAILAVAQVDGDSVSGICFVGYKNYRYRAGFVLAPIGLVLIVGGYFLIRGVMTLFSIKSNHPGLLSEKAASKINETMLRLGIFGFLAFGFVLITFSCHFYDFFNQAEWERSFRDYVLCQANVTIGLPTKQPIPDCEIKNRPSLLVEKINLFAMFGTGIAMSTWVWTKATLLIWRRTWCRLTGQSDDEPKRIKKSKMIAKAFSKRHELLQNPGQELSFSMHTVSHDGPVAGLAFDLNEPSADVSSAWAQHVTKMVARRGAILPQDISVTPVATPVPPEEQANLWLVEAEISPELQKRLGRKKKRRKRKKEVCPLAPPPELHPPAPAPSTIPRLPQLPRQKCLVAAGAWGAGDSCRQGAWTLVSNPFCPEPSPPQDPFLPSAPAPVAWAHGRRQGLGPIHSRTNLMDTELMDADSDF

Regarding `CC1=C2C[C@H]3[C@@H](CC[C@@H]4Cc5[nH]ncc5C[C@@]43C)[C@@H]2CC[C@@]2(C1)O[C@@H]1C[C@H](C)CN[C@H]1[C@H]2C`, the half-life in data set [1] was 1.2 h; in data set [3], 3 h; in [15], 5.6 h; in data set [19], 6.8 h. In addition, the maximum tolerated dose (MTD) at 120 h in data set [2] came out at 80 mg/kg. Further, the clearance in data set [4] is 33.3 mL/min/kg; in [7] it was 30 mL/min/kg; in [14], 125 mL/min/kg; in data set [21], 10 mL/min/kg. Moreover, the bioavailability in data set [5] turned out to be 34%; in data set [12], 73%; in [13], 52%; in data set [16] it was 84%. In data set [6] (liver microsomes), the half-life at 0.5 µM stood at 2 h. Further, the figures for the Activity in data set [8] and in [20] were 9 days and 19 days, respectively. Further, the Vd in [9] is 13 L/kg; in [10], 13 L/kg; in data set [17], 6 L/kg; in [18] it was 9 L/kg. In data set [11], the EC50 is 13 nM.

As for `CC1=C2C[C@H]3[C@@H](CC=C4C[C@@H](O)CC[C@@]43C)[C@@H]2CC[C@]12O[C@@H]1C[C@H](C)CN[C@H]1[C@H]2C`, the outcome in [22], in data set [23] and in [24] was inactive.

Regarding `CC1=C2C[C@H]3[C@@H](CC[C@@H]4C[C@H](NS(C)(=O)=O)CC[C@@]43C)[C@@H]2CC[C@@]2(C1)O[C@@H]1C[C@H](C)CN[C@H]1[C@H]2C` [PATIDEGIB], the half-life in data set [1] is greater than 24 h; in data set [3], 10.5 h; in data set [15], 8.2 h; in data set [19], 15.5 h. The Activity in data set [25] is 21 days; in data set [27] it was 9 days. In addition, the IC50 in data set [26] is 1.4 nM. The MTD at 120 h in [2] stood at 40 mg/kg. Moreover, the clearance is 12.3 mL/min/kg in [4], 15 mL/min/kg in data set [7], 3.5 mL/min/kg in [14] and 11 mL/min/kg in data set [21]. Further, the bioavailability in data set [5] was found to be 100%; in data set [12] it was 50%; in data set [13], 100%; in data set [16] it was 74%. For the same molecule, the half-life at 0.5 µM in data set [6] (microsomes) was found to be 1.42 h. Besides, in data set [23], the outcome was Active. The figures for the Vd in data set [10], in data set [17] and in [18] were 30 L/kg, 15.3 L/kg and 11 L/kg, respectively. For the same molecule, the EC50 in [11] turned out to be 7 nM.

As to `CC1=C2C[C@H]3[C@@H](CC[C@@H]4CNC(=O)CC[C@@]43C)[C@@H]2CC[C@@]2(C1)O[C@@H]1C[C@H](C)CN[C@H]1[C@H]2C`, the half-life in data set [1] was 5.4 h; in data set [3], 3 h; in [15], 3.8 h; in data set [19], 6.5 h. Also, the Activity in [28] came out at 10 days; in data set [29], 9 days. Also, the maximal tolerated dose (MTD) at 120 h in [2] was found to be 30 mg/kg. The clearance in [4] was 8.33 mL/min/kg; in [7], 13.3 mL/min/kg; in data set [14] it was 10.5 mL/min/kg; in [21], 5.5 mL/min/kg. Moreover, the bioavailability is 100% in [5], 97% in data set [12], 100% in data set [13] and 100% in data set [16]. The half-life at 0.5 µM in data set [6] (microsomes) was 1.08 h. In addition, the volume of distribution (Vd) in data set [9] stood at 4.3 L/kg; in [10], 4.9 L/kg; in data set [17], 3 L/kg; in data set [18] it was 2 L/kg. In addition, the EC50 in [11] came to 25 nM.

The term MTD denotes the largest dose that counted as tolerated. What is called clearance is the rate of elimination divided by the concentration. In general, bioavailability refers to the share of a dose that reaches the circulation, judged against a reference dose that is usually intravenous. A word on the Vd: it is a proportionality between amount in the body and measured concentration, not a real space. As usually defined, the EC50 is the midpoint of the concentration-response curve. The IC50 is the point on the concentration scale where inhibition reaches its midpoint.
